According to ChEMBL document CHEMBL1641414, “Synthesis and pharmacological evaluation of 4-(3,4-dichlorophenyl)-N-methyl-1,2,3,4-tetrahydronaphthalenyl amines as triple reuptake inhibitors” (Bioorg Med Chem, 2011):

Legend:
[1] = Half life in human liver microsome; type: ADME; settings: liver microsomes
Summary of the method: (§1)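 Microsomal stability and CYP inhibition were run by a contract laboratory under its standard protocols. Stability was measured in human and mouse liver microsomes and reported as t1/2 in min. Midazolam was the reference substrate for CYP3A4.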

[2] = target: Sodium-dependent noradrenaline transporter (Homo sapiens, UniProt P23975); experiment: Inhibition of [3H]norepinephrine reuptake at human NET expressed in MDCK cells by scintillation counting; type: cell-based
Cytochrome P450 2D6 = Cytochrome P450 2D6 (Homo sapiens, UniProt P10635); experiment: Inhibition of CYP2D6; type: ADME; summary of the method: as §1
[3] = Half life in mouse liver microsome; type: ADME; settings: liver microsomes; summary of the method: as §1
Cytochrome P450 2C9 = Cytochrome P450 2C9 (Homo sapiens, UniProt P11712); experiment: Inhibition of CYP2C9; type: ADME; summary of the method: as §1
[4] = target: Sodium-dependent dopamine transporter (Homo sapiens, UniProt Q01959); experiment: Inhibition of [3H]dopamine reuptake at human DAT expressed in CHOK1 cells by scintillation counting; type: cell-based, CHO-K1
[5] = target: Voltage-gated inwardly rectifying potassium channel KCNH2 (Homo sapiens, UniProt Q12809); experiment: Inhibition of human ERG
Cytochrome P450 3A4 = Cytochrome P450 3A4 (Homo sapiens, UniProt P08684); experiment: Inhibition of CYP3A4; type: ADME; summary of the method: as §1
Cytochrome P450 2C19 = Cytochrome P450 2C19 (Homo sapiens, UniProt P33261); experiment: Inhibition of CYP2C19; type: ADME
Cytochrome P450 2C19, sequence (P33261 whole entry): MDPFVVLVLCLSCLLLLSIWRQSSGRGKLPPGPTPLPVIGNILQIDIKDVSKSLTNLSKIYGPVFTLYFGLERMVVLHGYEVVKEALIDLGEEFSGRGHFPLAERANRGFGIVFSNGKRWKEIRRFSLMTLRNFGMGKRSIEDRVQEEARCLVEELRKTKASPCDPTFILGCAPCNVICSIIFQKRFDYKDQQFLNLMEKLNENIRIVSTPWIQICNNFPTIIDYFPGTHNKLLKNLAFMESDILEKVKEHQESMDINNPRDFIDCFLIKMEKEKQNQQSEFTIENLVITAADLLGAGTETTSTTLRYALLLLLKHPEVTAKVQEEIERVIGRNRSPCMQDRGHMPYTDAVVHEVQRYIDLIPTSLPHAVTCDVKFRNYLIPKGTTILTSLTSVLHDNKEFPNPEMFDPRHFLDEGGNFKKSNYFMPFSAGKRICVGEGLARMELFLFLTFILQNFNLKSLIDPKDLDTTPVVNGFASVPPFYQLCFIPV

Cytochrome P450 2C9, sequence (P11712 whole entry): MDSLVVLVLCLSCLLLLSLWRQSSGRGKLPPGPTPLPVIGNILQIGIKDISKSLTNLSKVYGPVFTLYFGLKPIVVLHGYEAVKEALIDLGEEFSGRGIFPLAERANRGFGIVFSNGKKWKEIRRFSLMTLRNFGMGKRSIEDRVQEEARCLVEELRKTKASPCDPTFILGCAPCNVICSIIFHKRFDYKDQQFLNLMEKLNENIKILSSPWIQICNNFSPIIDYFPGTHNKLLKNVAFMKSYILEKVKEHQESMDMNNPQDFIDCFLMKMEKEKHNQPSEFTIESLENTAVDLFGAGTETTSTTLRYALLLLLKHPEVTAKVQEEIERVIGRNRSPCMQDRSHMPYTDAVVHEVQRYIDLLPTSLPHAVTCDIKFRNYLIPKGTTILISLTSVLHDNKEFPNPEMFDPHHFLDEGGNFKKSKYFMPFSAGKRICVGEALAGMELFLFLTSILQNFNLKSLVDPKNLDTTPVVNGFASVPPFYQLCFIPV
Sodium-dependent noradrenaline transporter, sequence (P23975 whole entry): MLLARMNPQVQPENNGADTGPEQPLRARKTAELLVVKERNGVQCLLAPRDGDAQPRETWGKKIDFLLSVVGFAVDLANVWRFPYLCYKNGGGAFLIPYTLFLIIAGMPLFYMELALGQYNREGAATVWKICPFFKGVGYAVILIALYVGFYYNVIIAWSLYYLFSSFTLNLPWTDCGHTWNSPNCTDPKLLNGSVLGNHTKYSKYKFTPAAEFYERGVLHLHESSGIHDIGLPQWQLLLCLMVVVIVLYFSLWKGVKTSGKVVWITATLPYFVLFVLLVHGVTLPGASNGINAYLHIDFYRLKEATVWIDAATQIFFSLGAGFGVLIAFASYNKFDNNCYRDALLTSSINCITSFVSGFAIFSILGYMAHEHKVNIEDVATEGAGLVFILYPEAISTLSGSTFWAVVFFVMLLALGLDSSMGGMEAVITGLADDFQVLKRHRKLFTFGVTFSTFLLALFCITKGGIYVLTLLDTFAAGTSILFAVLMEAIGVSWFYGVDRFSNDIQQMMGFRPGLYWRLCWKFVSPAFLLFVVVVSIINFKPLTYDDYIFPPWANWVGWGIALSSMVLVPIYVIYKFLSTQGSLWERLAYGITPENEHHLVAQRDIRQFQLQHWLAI
Sodium-dependent dopamine transporter, sequence (Q01959 whole entry): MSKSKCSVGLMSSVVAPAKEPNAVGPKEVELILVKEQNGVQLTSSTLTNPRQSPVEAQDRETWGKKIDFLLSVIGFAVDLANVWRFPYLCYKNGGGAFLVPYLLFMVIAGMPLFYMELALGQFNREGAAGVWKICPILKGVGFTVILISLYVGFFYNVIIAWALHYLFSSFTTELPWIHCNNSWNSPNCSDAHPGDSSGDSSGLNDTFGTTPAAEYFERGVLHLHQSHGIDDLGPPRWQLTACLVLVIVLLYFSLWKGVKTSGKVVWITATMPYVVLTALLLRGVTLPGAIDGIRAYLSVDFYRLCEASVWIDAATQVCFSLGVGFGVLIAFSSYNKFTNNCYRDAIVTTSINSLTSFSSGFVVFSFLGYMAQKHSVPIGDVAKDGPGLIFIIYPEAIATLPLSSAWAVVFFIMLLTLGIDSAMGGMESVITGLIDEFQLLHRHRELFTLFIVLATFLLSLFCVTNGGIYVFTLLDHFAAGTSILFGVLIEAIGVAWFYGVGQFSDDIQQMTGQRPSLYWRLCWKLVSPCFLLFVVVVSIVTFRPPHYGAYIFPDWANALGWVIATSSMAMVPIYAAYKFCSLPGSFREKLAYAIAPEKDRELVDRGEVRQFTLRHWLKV
Cytochrome P450 2D6, sequence (P10635 whole entry): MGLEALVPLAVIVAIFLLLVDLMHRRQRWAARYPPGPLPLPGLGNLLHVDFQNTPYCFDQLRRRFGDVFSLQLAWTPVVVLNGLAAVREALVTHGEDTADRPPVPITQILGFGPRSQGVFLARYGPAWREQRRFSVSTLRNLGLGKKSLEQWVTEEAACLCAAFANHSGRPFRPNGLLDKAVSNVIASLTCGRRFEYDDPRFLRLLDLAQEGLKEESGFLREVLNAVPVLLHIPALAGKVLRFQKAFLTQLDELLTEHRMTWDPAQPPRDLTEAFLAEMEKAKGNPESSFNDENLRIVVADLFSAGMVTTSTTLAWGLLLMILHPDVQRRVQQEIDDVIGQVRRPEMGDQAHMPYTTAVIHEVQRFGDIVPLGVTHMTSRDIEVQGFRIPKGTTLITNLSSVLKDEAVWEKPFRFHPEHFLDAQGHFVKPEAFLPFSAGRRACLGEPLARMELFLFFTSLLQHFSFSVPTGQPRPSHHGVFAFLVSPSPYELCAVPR
Voltage-gated inwardly rectifying potassium channel KCNH2, sequence (Q12809 whole entry): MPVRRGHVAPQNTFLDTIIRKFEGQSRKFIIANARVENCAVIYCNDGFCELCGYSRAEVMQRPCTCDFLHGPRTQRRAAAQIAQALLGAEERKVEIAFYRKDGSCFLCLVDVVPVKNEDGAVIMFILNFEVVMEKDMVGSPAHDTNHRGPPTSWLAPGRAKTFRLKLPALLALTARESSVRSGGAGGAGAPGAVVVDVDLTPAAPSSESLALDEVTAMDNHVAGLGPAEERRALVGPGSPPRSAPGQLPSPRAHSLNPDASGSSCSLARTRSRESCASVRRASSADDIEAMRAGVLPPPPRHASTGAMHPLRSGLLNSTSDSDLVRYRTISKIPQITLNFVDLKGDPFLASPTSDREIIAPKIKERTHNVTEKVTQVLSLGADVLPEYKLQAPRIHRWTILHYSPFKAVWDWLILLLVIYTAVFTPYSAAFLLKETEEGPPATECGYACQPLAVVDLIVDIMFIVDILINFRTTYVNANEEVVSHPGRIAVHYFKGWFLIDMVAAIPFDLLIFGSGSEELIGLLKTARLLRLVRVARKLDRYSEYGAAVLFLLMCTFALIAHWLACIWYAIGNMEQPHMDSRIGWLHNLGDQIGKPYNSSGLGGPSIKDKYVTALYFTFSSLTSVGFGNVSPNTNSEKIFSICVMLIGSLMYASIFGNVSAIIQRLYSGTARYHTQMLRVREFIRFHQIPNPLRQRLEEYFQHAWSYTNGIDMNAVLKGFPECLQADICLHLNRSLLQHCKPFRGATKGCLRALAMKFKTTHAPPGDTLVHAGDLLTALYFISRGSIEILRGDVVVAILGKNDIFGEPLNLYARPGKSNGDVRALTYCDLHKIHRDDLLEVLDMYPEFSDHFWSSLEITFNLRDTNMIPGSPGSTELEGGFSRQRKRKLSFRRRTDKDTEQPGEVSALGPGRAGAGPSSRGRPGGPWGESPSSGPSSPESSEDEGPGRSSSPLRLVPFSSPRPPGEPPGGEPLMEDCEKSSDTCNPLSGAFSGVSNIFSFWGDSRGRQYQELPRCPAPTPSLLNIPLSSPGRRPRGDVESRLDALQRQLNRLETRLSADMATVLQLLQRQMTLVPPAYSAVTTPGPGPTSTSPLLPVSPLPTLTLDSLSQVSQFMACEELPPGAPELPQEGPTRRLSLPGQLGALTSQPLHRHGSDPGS
Cytochrome P450 3A4, sequence (P08684 whole entry): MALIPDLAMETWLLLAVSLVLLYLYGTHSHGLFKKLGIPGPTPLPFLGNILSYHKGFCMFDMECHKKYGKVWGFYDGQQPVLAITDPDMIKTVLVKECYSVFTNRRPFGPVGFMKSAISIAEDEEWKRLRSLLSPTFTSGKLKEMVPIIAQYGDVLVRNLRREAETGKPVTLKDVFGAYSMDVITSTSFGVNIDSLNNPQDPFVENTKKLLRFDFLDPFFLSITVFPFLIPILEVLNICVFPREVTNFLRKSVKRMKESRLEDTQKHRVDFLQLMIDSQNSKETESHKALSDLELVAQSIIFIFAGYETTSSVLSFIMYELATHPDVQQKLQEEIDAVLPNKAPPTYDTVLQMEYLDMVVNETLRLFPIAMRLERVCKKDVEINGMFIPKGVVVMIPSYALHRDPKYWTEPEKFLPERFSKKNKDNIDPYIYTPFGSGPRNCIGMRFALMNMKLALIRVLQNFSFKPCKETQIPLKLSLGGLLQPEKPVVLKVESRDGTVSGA

**Q.** For CN[C@H]1CCc2ccccc2[C@@H]1c1ccc(Cl)c(Cl)c1, which half-life [1] is on record?
**A.** 1.77 h

**Q.** And the IC50 [2]?
**A.** 766 nM

**Q.** What about the IC50 (Cytochrome P450 2D6) of the same molecule?
**A.** 8 nM

**Q.** And the half-life [3]?
**A.** 1.68 h

**Q.** What about the IC50 (Cytochrome P450 2C9) of the same molecule?
**A.** > 10000 nM

**Q.** What about the IC50 [4] of the same molecule?
**A.** 91 nM

**Q.** Which IC50 [2] does the source give for CNC[C@H]1Cc2ccccc2[C@@H](c2ccc(Cl)c(Cl)c2)C1 here?
**A.** 372 nM

**Q.** And the IC50 [4]?
**A.** 484 nM

**Q.** Which IC50 [5] does the source give for CNC[C@@H]1Cc2ccccc2[C@H](c2ccc(Cl)c(Cl)c2)C1 here?
**A.** 2000 nM

**Q.** What about the IC50 (Cytochrome P450 3A4) of the same molecule?
**A.** > 25000 nM

**Q.** And the half-life [1]?
**A.** > 5 h

**Q.** And the IC50 [2]?
**A.** 210 nM

**Q.** What about the IC50 (Cytochrome P450 2D6) of the same molecule?
**A.** 154 nM

**Q.** And the half-life [3]?
**A.** > 5 h

**Q.** And the IC50 (Cytochrome P450 2C9)?
**A.** > 25000 nM

**Q.** What about the IC50 (Cytochrome P450 2C19) of the same molecule?
**A.** 6020 nM

**Q.** What about the IC50 [4] of the same molecule?
**A.** 111 nM

**Q.** For CN[C@@H]1Cc2ccccc2[C@@H](c2ccc(Cl)c(Cl)c2)C1, which IC50 [5] is on record?
**A.** 2320 nM

**Q.** What about the IC50 (Cytochrome P450 3A4) of the same molecule?
**A.** > 25000 nM

**Q.** What about the half-life [1] of the same molecule?
**A.** > 5 h

**Q.** And the IC50 (Cytochrome P450 2D6)?
**A.** 1160 nM

**Q.** And the half-life [3]?
**A.** 2 h

**Q.** And the IC50 (Cytochrome P450 2C9)?
**A.** > 25000 nM

**Q.** What about the IC50 (Cytochrome P450 2C19) of the same molecule?
**A.** 5260 nM

**Q.** What about the IC50 [4] of the same molecule?
**A.** 62 nM

**Q.** Which IC50 [5] does the source give for NCC[C@H]1Cc2ccccc2[C@@H](c2ccc(Cl)c(Cl)c2)C1 here?
**A.** 1510 nM

**Q.** What about the IC50 (Cytochrome P450 3A4) of the same molecule?
**A.** > 25000 nM

**Q.** And the half-life [1]?
**A.** > 5 h

**Q.** And the IC50 (Cytochrome P450 2D6)?
**A.** 13800 nM

**Q.** And the half-life [3]?
**A.** > 5 h

**Q.** What about the IC50 (Cytochrome P450 2C9) of the same molecule?
**A.** > 25000 nM

**Q.** And the IC50 (Cytochrome P450 2C19)?
**A.** 1640 nM

**Q.** What about the IC50 [4] of the same molecule?
**A.** 50 nM

**Q.** With CN[C@H]1CC[C@@H](c2ccc(Cl)c(Cl)c2)c2ccccc21 [SERTRALINE] as the molecule, how does the half-life [1] read?
**A.** > 2 h

**Q.** And the IC50 (Cytochrome P450 2D6)?
**A.** 1400 nM

**Q.** And the IC50 (Cytochrome P450 2C9)?
**A.** > 10000 nM

**Q.** What about the IC50 (Cytochrome P450 2C19) of the same molecule?
**A.** 310 nM

**Q.** For N[C@@H]1Cc2ccccc2[C@@H](c2ccc(Cl)c(Cl)c2)C1, which IC50 [2] is on record?
**A.** 731 nM

**Q.** And the IC50 [4]?
**A.** 408 nM

**Q.** What does the source list for CN(C)[C@@H]1Cc2ccccc2[C@H](c2ccc(Cl)c(Cl)c2)C1?
**A.** IC50 [2]: 164 nM; IC50 [4]: 273 nM

**Q.** Which IC50 [5] does the source give for CN[C@@H]1Cc2ccccc2[C@H](c2ccc(Cl)c(Cl)c2)C1 here?
**A.** 5270 nM

**Q.** What about the IC50 (Cytochrome P450 3A4) of the same molecule?
**A.** > 25000 nM

**Q.** And the half-life [1]?
**A.** > 5 h

**Q.** What about the IC50 (Cytochrome P450 2D6) of the same molecule?
**A.** 20 nM

**Q.** And the half-life [3]?
**A.** > 5 h

**Q.** And the IC50 (Cytochrome P450 2C9)?
**A.** > 25000 nM

**Q.** And the IC50 (Cytochrome P450 2C19)?
**A.** > 25000 nM

**Q.** What about the IC50 [4] of the same molecule?
**A.** 281 nM

**Q.** For CN[C@H]1Cc2ccccc2[C@H](c2ccc(Cl)c(Cl)c2)C1, which IC50 (Cytochrome P450 3A4) is on record?
**A.** > 25000 nM

**Q.** And the half-life [1]?
**A.** > 5 h

**Q.** What about the IC50 (Cytochrome P450 2D6) of the same molecule?
**A.** 67 nM

**Q.** What about the half-life [3] of the same molecule?
**A.** > 5 h

**Q.** And the IC50 (Cytochrome P450 2C9)?
**A.** > 25000 nM

**Q.** What about the IC50 (Cytochrome P450 2C19) of the same molecule?
**A.** > 25000 nM

**Q.** With CN(C)[C@H]1Cc2ccccc2[C@@H](c2ccc(Cl)c(Cl)c2)C1 as the molecule, how does the IC50 [2] read?
**A.** 98 nM

**Q.** What about the IC50 [4] of the same molecule?
**A.** 319 nM

**Q.** What does the source list for CN(C)C[C@H]1Cc2ccccc2[C@H](c2ccc(Cl)c(Cl)c2)C1 (mixture of isomers)?
**A.** IC50 [2]: 309 nM; IC50 [4]: 339 nM
